This note sets out measurements from ChEMBL document CHEMBL1921684, “Targeting zymogen activation to control the matriptase-prostasin proteolytic cascade” (J Med Chem, 2011).

Calls of active or inactive are those of the source. The calls are words filed in the database; no cut-off is given here.

Usually IC50 stands for the concentration at which inhibition is half-maximal. Low values mean greater potency in that assay, high ones weaker potency in that assay.

Experiment [1] concerns the target T1, Suppressor of tumorigenicity 14 protein (Homo sapiens, UniProt Q9Y5Y6).
T1 sequence (Q9Y5Y6 whole entry): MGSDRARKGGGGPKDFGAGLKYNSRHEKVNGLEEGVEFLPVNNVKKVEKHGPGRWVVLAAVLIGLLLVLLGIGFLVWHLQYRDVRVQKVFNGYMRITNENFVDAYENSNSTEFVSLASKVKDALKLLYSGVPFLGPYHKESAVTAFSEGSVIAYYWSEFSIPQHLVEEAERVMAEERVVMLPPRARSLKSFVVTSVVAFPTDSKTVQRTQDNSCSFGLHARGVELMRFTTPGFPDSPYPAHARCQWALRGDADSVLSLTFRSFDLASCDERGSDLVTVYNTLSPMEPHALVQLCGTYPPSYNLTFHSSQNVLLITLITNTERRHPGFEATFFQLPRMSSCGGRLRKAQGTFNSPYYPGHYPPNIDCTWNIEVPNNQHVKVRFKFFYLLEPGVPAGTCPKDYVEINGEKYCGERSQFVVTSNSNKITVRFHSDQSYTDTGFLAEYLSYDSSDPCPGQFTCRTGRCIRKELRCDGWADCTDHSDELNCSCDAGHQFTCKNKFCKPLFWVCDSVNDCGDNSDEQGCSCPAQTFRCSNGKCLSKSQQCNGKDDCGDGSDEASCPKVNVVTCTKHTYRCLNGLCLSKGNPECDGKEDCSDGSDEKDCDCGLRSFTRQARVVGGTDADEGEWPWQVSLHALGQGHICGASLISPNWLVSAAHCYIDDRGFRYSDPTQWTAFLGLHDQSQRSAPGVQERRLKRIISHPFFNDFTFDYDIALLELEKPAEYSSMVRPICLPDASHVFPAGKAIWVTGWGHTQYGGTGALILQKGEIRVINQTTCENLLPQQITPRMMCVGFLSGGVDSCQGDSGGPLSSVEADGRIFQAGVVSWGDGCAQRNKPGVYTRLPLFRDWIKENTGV
Nature of the experiment: Inhibition of acid-induced matriptase activation in human 184A1N4 cells using mAb M69 by cell-based ELISA like assay. The method in brief: (§1)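 184 A1N4 cells seeded at 8×10^4 cells/well 24 h ahead. Compound in pH 6.0 sodium phosphate buffer, 30 min at 4 °C, then 20 min at room temperature. Cells fixed in 4% formaldehyde with 0.1% Triton for 20 min. Activated matriptase detected with mAb M69, HRP anti-mouse IgG and TMB; A450. […] Screening used 5 μM final per compound in 1% DMSO.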
(In general: In an ELISA, binding on a coated surface is turned into a signal by an enzyme label.)

The target of experiment [2] is T2, Suppressor of tumorigenicity 14 protein (Homo sapiens) (UniProt Q9Y5Y6).
T2 sequence (whole entry): T1 sequence (Q9Y5Y6 whole entry)
Nature of the experiment: Inhibition of acid-induced matriptase activation in human 184A1N4 cell homogenate using mAb M69 after 30 mins by Western blot analysis. The method in brief:
(§2)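 Insoluble fraction of 184 A1N4 cell homogenates (made in PBS, collected by centrifugation) preincubated with compound in 150 mM sodium phosphate pH 6.0 for 30 min at 4 °C. Activation then induced for 20 min at room temperature. Non-reduced, unboiled samples run on 7.5% SDS-PAGE. Immunoblot probed with mAb M24 (total matriptase) or M69 (activated matriptase); chemiluminescent detection; triplicate.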

Experiment [3] concerns the target T2, Suppressor of tumorigenicity 14 protein (Homo sapiens). Nature of the experiment: Inhibition of acid-induced matriptase activation in human 184A1N4 cell homogenate using mAb M24 after 30 mins by Western blot analysis. A digest of the protocol:
as §2
(Immunoblotting shows a protein as a band on a membrane.)

Experiment [4] shares this target. Nature of the experiment: Inhibition of acid-induced matriptase activation in human 184A1N4 cells using mAb M69 after 20 mins by Western blotting. The class given is cell-based. The method in brief:
(§3)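 Intact 184 A1N4 cells pre-treated with compound in 150 mM sodium phosphate pH 6.0 for 30 min at 4 °C, then held 20 min at room temperature to drive activation. PBS served as non-activation control and buffer alone as activation control. Cells lysed in PBS with 1 mM DTNB and 1% Triton X-100. Non-reduced, unboiled lysates run on 7.5% SDS-PAGE. Blots probed with M24 (70-kDa latent form, 120-kDa matriptase-HAI-1 complex) or M69 (activated matriptase); triplicate.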

The target is the same in experiment [5]. Nature of the experiment: Inhibition of acid-induced matriptase activation in human 184A1N4 cells using mAb M24 after 20 mins by Western blotting. The class given is cell-based. The method in brief: as §3
For experiment [6] the target is unchanged. Nature of the experiment: Inhibition of acid-induced matriptase activation in human 184A1N4 cells using mAb M69 after 20 mins by cell-based ELISA-like assay. The method in brief:
as §1

Experiment [7] shares this target. Nature of the experiment: Inhibition of acid-induced matriptase-mediated prostasin activation in human HaCaT cells assessed as decrease in prostatin-HAI-1 complex after 30 mins by Western blot analysis. The class given is cell-based. A digest of the protocol:
(§4)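 HaCaT keratinocytes (DMEM, 10% FBS) incubated with compound in phosphate buffer pH 6.0 for 30 min at 4 °C, then 20 min at room temperature. Controls were PBS (no activation) and buffer alone. Lysates run non-reduced on 7.5% SDS-PAGE. Immunoblots probed with M24 (total matriptase), M69 (activated matriptase) and a polyclonal anti-prostasin antibody detecting the prostasin-HAI-1 complex.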

The target is the same in experiment [8]. Nature of the experiment: Inhibition of acid-induced matriptase activation in human 184A1N4 cells assessed as decrease in 120 kDa enzyme-HAI-1 complex using mAb M24 at 5 uM after 30 mins by Western blotting relative to untreated control. The class given is cell-based. A digest of the protocol:
as §3

For experiment [9] the target is unchanged. Nature of the experiment: Inhibition of acid-induced matriptase activation in human HaCaT cells using mAb M69 after 30 mins by Western blot analysis. The class given is cell-based. The method in brief: as §4
Experiment [10] has the same target. Nature of the experiment: Inhibition of acid-induced matriptase activation in human 184A1N4 cells assessed as decrease in 120 kDa enzyme-HAI-1 complex using mAb M69 after 30 mins by Western blotting. The class given is cell-based. The method in brief: as §3
For experiment [11] the target is unchanged. Nature of the experiment: Inhibition of acid-induced matriptase activation in human 184A1N4 cells assessed as increase in 70 kDa latent matriptase using mAb M24 at 5 uM after 30 mins by Western blotting. The class given is cell-based. The method in brief: as §3
For experiment [12] the target is unchanged. Nature of the experiment: Inhibition of acid-induced matriptase activation in human 184A1N4 cells assessed as decrease in 120 kDa enzyme-HAI-1 complex using mAb M24 after 30 mins by Western blotting relative to untreated control. The class given is cell-based. The method in brief: as §3
The target is the same in experiment [13]. Nature of the experiment: Inhibition of acid-induced matriptase activation in human HaCaT cells using mAb M24 after 30 mins by Western blot analysis. The class given is cell-based. A digest of the protocol: as §4
Experiment [14] has the same target. Nature of the experiment: Inhibition of acid-induced matriptase activation in human 184A1N4 cells assessed as increase in 70 kDa latent matriptase using mAb M24 after 30 mins by Western blotting. The class given is cell-based. The method in brief: as §3
Experiment [15] shares this target. Nature of the experiment: Inhibition of acid-induced matriptase activation in human 184A1N4 cells assessed as enzyme-HAI-1 complex using mAb M24 at 5 uM after 30 mins by Western blotting. The class given is cell-based. The method in brief:
as §3

Experiment [16] has the same target. Nature of the experiment: Inhibition of acid-induced matriptase activation in human 184A1N4 cells using mAb M69 at 5 uM by cell-based ELISA like assay. The method in brief: as §1

The compound `Cc1nc(N2C(=O)C(O)=C(C(=O)c3ccccc3)C2c2cccs2)sc1C` (stereo unspecified) gave an IC50 in [1] of 21.8 µM. Further, the inhibition result in experiment [2] and in experiment [3] was “Dose-dependent effect” each time.
For `[Cl-].[Na+]`, the inhibition result in experiment [4], in experiment [5] and in experiment [6] was “Dose-dependent effect” throughout.
For `Cc1nc(N2C(=O)C(O)=C(C(=O)c3cccs3)C2c2cccs2)sc1C` (stereo unspecified), the inhibition result in experiment [7], in [9], in [2], in [12], in experiment [3] and in experiment [13] was “Dose-dependent effect” each time. Also, the inhibition result in [14] is “Dose-dependent effect”. This compound yielded an IC50 in experiment [1] of 2.6 µM. Besides, the inhibition result in experiment [8], in [10] and in [11] was “Active” throughout.
Consider `O=C(C1=C(O)C(=O)N(c2nccs2)C1c1cccs1)c1cccs1` (stereo unspecified), for which inhibition in experiment [1] was half-maximal at 9.8 µM (IC50). The inhibition entry in experiment [15] and in experiment [16] was “Active” in each case. The inhibition entry in [2] and in experiment [3] was “Dose-dependent effect” throughout.
In [1], `Cc1nc(N2C(=O)C(O)=C(C(=O)c3cccs3)C2c2ccccc2)sc1C` (stereo unspecified) yielded an IC50 of 7 µM. Moreover, the inhibition result in experiment [10] was “Active”. Further, the inhibition entry in experiment [2] and in [3] was “Dose-dependent effect” in each case.
